Test results taken from ChEMBL document CHEMBL4325852, “Design, synthesis, and discovery of ocotillol-type amide derivatives as orally available modulators of P-glycoprotein-mediated multidrug resistance” (Eur J Med Chem, 2019).

Legend:
Format in all cases: cell-based
[1] = target: T1, ATP-dependent translocase ABCB1 (Homo sapiens, UniProt P08183); experiment: Reversal of P-gp-mediated multidrug resistance in human KBV cells assessed as potentiation of paclitaxel-induced cytotoxicity by measuring cell survival at 5 uM after 72 hrs by MTT assay (reference value: 104 +/- 8%)
T1 sequence (P08183 whole entry): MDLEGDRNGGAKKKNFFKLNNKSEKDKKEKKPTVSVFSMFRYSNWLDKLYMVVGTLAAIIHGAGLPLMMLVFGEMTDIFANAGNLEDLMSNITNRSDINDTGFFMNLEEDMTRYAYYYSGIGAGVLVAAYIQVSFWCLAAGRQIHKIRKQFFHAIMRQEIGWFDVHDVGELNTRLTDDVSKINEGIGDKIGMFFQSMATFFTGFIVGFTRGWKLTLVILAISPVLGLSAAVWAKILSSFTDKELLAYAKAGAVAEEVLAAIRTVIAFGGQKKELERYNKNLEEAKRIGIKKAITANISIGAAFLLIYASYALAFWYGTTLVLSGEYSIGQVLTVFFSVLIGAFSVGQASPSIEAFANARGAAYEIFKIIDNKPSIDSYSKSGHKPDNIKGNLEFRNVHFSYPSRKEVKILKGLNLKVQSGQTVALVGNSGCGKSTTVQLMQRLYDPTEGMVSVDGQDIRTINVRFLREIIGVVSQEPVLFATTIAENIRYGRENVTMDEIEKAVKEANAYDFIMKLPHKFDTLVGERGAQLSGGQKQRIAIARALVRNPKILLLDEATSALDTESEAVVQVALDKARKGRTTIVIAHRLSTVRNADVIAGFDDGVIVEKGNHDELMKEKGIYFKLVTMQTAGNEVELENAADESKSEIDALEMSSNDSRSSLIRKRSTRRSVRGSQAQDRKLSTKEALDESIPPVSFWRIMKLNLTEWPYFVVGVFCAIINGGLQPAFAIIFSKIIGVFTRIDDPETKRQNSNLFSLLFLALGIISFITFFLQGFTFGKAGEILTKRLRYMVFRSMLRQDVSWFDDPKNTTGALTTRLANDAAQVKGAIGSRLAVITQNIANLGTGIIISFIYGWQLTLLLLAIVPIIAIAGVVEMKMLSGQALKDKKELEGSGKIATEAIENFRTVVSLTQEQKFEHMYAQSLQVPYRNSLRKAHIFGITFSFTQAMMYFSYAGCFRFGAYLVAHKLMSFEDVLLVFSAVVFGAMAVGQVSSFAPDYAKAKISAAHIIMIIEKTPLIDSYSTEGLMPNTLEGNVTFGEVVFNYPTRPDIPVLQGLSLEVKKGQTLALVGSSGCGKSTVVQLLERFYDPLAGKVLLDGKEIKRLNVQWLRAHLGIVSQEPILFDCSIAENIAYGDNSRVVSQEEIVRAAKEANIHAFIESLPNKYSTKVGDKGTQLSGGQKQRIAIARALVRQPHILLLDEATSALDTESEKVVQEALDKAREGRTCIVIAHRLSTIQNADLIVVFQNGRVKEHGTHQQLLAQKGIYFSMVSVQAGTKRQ

[2] = Cytotoxicity against human KBV cells assessed as cell survival at 10 uM after 72 hrs by MTT assay relative to control; details: read-out: Survival
Summary of the method: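 KBV (Pgp-overexpressing MDR line) grown in DMEM/10% FCS, kept in 10 nM paclitaxel; seeded, compound (DMSO stock) added next day, 72 h; MTT 2 h, formazan in DMSO, A570 gives survival vs DMSO solvent control; n = 1-3 independent experiments, mean ± SD.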

[3] = target: T1, ATP-dependent translocase ABCB1; experiment: Reversal of P-gp-mediated multidrug resistance in human KBV cells assessed as potentiation of paclitaxel-induced cytotoxicity by measuring cell survival at 10 uM after 72 hrs by MTT assay (reference value: 104 +/- 8%)

SMILES | Survival [1] [%] | viability at 72 h, 10 µM [2] [%] | Survival [3] [%]
CC(C)(O)[C@H]1CC[C@@](C)([C@H]2CC[C@]3(C)[C@@H]2[C@H](O)C[C@@H]2[C@@]4(C)CC[C@H](NC(=O)c5cccnc5)C(C)(C)[C@@H]4CC[C@]23C)O1 | 55 | 87 | 49
CC(C)(O)[C@H]1CC[C@@](C)([C@H]2CC[C@]3(C)[C@@H]2[C@H](O)C[C@@H]2[C@@]4(C)CC[C@H](NC(=O)CCCCCCCN)C(C)(C)[C@@H]4CC[C@]23C)O1 | 84 | 80 | 38
CC(C)(O)[C@@H]1CC[C@@](C)([C@H]2CC[C@]3(C)[C@@H]2[C@H](O)C[C@@H]2[C@@]4(C)CC[C@H](NC(=O)CCCCCN)C(C)(C)[C@@H]4CC[C@]23C)O1 | 105 | 79 | 101
CC(C)(C)OC(=O)NCC(=O)N[C@H]1CC[C@]2(C)[C@H]3C[C@@H](O)[C@@H]4[C@@H]([C@]5(C)CC[C@H](C(C)(C)O)O5)CC[C@@]4(C)[C@]3(C)CC[C@H]2C1(C)C | 48 | 95 | 42
CC(C)(C)OC(=O)Nc1ccc(C(=O)N[C@H]2CC[C@]3(C)[C@H]4C[C@@H](O)[C@@H]5[C@@H]([C@]6(C)CC[C@H](C(C)(C)O)O6)CC[C@@]5(C)[C@]4(C)CC[C@H]3C2(C)C)cc1 | 54 | 77 | 46
CC(C)(O)[C@H]1CC[C@@](C)([C@H]2CC[C@]3(C)[C@@H]2[C@H](O)C[C@@H]2[C@@]4(C)CC[C@H](NC(=O)c5ccccc5C(=O)O)C(C)(C)[C@@H]4CC[C@]23C)O1 | 96 | 105 | 85
CCCCCC(=O)N[C@H]1CC[C@]2(C)[C@H]3C[C@@H](O)[C@@H]4[C@@H]([C@]5(C)CC[C@@H](C(C)(C)O)O5)CC[C@@]4(C)[C@]3(C)CC[C@H]2C1(C)C | 78 | 98 | 44
CCCC(=O)N[C@H]1CC[C@]2(C)[C@H]3C[C@@H](O)[C@@H]4[C@@H]([C@]5(C)CC[C@H](C(C)(C)O)O5)CC[C@@]4(C)[C@]3(C)CC[C@H]2C1(C)C | 89 | 103 | 55
CC(C)(O)[C@@H]1CC[C@@](C)([C@H]2CC[C@]3(C)[C@@H]2[C@H](O)C[C@@H]2[C@@]4(C)CC[C@H](NC(=O)CCCCCCCN)C(C)(C)[C@@H]4CC[C@]23C)O1 | 118 | 118 | 76
CC(C)(O)[C@@H]1CC[C@@](C)([C@H]2CC[C@]3(C)[C@@H]2[C@H](O)C[C@@H]2[C@@]4(C)CC[C@H](NC(=O)c5ccccc5)C(C)(C)[C@@H]4CC[C@]23C)O1 | 90 | 116 | 48
CC(C)(C)OC(=O)NCCCC(=O)N[C@H]1CC[C@]2(C)[C@H]3C[C@@H](O)[C@@H]4[C@@H]([C@]5(C)CC[C@@H](C(C)(C)O)O5)CC[C@@]4(C)[C@]3(C)CC[C@H]2C1(C)C | 90 | 94 | 44
CC(C)(O)[C@@H]1CC[C@@](C)([C@H]2CC[C@]3(C)[C@@H]2[C@H](O)C[C@@H]2[C@@]4(C)CC[C@H](N)C(C)(C)[C@@H]4CC[C@]23C)O1 | 102 | 91 | 88
CC(C)(O)[C@H]1CC[C@@](C)([C@H]2CC[C@]3(C)[C@@H]2[C@H](O)C[C@@H]2[C@@]4(C)CC[C@H](NC(=O)c5ccccc5)C(C)(C)[C@@H]4CC[C@]23C)O1 | 59 | 101 | 39
CC(C)(O)[C@H]1CC[C@@](C)([C@H]2CC[C@]3(C)[C@@H]2[C@H](O)C[C@@H]2[C@@]4(C)CC[C@H](O)C(C)(C)[C@@H]4CC[C@]23C)O1 | – | 94 | 95
CC(C)(O)[C@@H]1CC[C@@](C)([C@H]2CC[C@]3(C)[C@@H]2[C@H](O)C[C@@H]2[C@@]4(C)CC[C@H](O)C(C)(C)[C@@H]4CC[C@]23C)O1 | – | 111 | 104
CC(C)(O)[C@@H]1CC[C@@](C)([C@H]2CC[C@]3(C)[C@@H]2[C@H](O)C[C@@H]2[C@@]4(C)CC[C@H](NC(=O)c5ccccc5O)C(C)(C)[C@@H]4CC[C@]23C)O1 | 61 | 96 | 36

SMILES | Survival [1] [%] | viability at 72 h, 10 µM [2] [%] | Survival [3] [%]
CC(C)(C)OC(=O)NCC(=O)N[C@H]1CC[C@]2(C)[C@H]3C[C@@H](O)[C@@H]4[C@@H]([C@]5(C)CC[C@@H](C(C)(C)O)O5)CC[C@@]4(C)[C@]3(C)CC[C@H]2C1(C)C | 61 | 96 | 42
CC(C)(C)OC(=O)NCCCC(=O)N[C@H]1CC[C@]2(C)[C@H]3C[C@@H](O)[C@@H]4[C@@H]([C@]5(C)CC[C@H](C(C)(C)O)O5)CC[C@@]4(C)[C@]3(C)CC[C@H]2C1(C)C | 48 | 67 | 34
CCCCCCCC(=O)N[C@H]1CC[C@]2(C)[C@H]3C[C@@H](O)[C@@H]4[C@@H]([C@]5(C)CC[C@H](C(C)(C)O)O5)CC[C@@]4(C)[C@]3(C)CC[C@H]2C1(C)C | 56 | 70 | 39
CC(C)(O)[C@H]1CC[C@@](C)([C@H]2CC[C@]3(C)[C@@H]2[C@H](O)C[C@@H]2[C@@]4(C)CC[C@H](NC(=O)c5ccc(N)cc5)C(C)(C)[C@@H]4CC[C@]23C)O1 | 77 | 75 | 47
CC(C)(O)[C@@H]1CC[C@@](C)([C@H]2CC[C@]3(C)[C@@H]2[C@H](O)C[C@@H]2[C@@]4(C)CC[C@H](NC(=O)CCCN)C(C)(C)[C@@H]4CC[C@]23C)O1 | 111 | 105 | 102
CC(C)(O)[C@H]1CC[C@@](C)([C@H]2CC[C@]3(C)[C@@H]2[C@H](O)C[C@@H]2[C@@]4(C)CC[C@H](NC(=O)CCCCCN)C(C)(C)[C@@H]4CC[C@]23C)O1 | 91 | 86 | 91
CC(C)(O)[C@H]1CC[C@@](C)([C@H]2CC[C@]3(C)[C@@H]2[C@H](O)C[C@@H]2[C@@]4(C)CC[C@H](NC(=O)CCCN)C(C)(C)[C@@H]4CC[C@]23C)O1 | 100 | 77 | 85
CC(C)(C)OC(=O)NCCCCCC(=O)N[C@H]1CC[C@]2(C)[C@H]3C[C@@H](O)[C@@H]4[C@@H]([C@]5(C)CC[C@@H](C(C)(C)O)O5)CC[C@@]4(C)[C@]3(C)CC[C@H]2C1(C)C | 65 | 79 | 40
CC(C)(O)[C@H]1CC[C@@](C)([C@H]2CC[C@]3(C)[C@@H]2[C@H](O)C[C@@H]2[C@@]4(C)CC[C@H](NC(=O)CN)C(C)(C)[C@@H]4CC[C@]23C)O1 | 99 | 103 | 49
CCCCCC(=O)N[C@H]1CC[C@]2(C)[C@H]3C[C@@H](O)[C@@H]4[C@@H]([C@]5(C)CC[C@H](C(C)(C)O)O5)CC[C@@]4(C)[C@]3(C)CC[C@H]2C1(C)C | 69 | 101 | 43
CC(C)(C)OC(=O)NCCCCCCCC(=O)N[C@H]1CC[C@]2(C)[C@H]3C[C@@H](O)[C@@H]4[C@@H]([C@]5(C)CC[C@H](C(C)(C)O)O5)CC[C@@]4(C)[C@]3(C)CC[C@H]2C1(C)C | 54 | 106 | 39
CC(C)(O)[C@@H]1CC[C@@](C)([C@H]2CC[C@]3(C)[C@@H]2[C@H](O)C[C@@H]2[C@@]4(C)CC[C@H](NC(=O)c5cccnc5)C(C)(C)[C@@H]4CC[C@]23C)O1 | 115 | 91 | 61
CC(C)(O)[C@@H]1CC[C@@](C)([C@H]2CC[C@]3(C)[C@@H]2[C@H](O)C[C@@H]2[C@@]4(C)CC[C@H](NC(=O)CN)C(C)(C)[C@@H]4CC[C@]23C)O1 | 98 | 90 | 115
CC(C)(O)[C@H]1CC[C@@](C)([C@H]2CC[C@]3(C)[C@@H]2[C@H](O)C[C@@H]2[C@@]4(C)CC[C@H](NC(=O)c5ccccc5O)C(C)(C)[C@@H]4CC[C@]23C)O1 | 51 | 100 | 40
CC(C)(C)OC(=O)NCCCCCCCC(=O)N[C@H]1CC[C@]2(C)[C@H]3C[C@@H](O)[C@@H]4[C@@H]([C@]5(C)CC[C@@H](C(C)(C)O)O5)CC[C@@]4(C)[C@]3(C)CC[C@H]2C1(C)C | 54 | 111 | 41
